Reference: paper PMC4758401 (Diabetes, Obesity & Metabolism, 2015)
Read-outs that look alike come from different tables or passages of the source.

Legend:
Format in all cases: in vivo, patients with type 1 diabetes
[1] = test system: plasma glucose
[2] = test system: glucagon; conditions: for Reduction of AUC0–3 h for glucagon: p < 0.05
Summary of the method: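 Same crossover design: test compound at 6, 9 or 12 mcg/U insulin or volume-matched placebo, each injected separately alongside subcutaneous regular insulin (30% reduced dose) just before a standard 600-kcal breakfast. Plasma immunoreactive glucagon was measured by radioimmunoassay in samples taken at −15, −5, 15, 30, 45, 60, 90, 120, 150 and 180 min. Incremental AUC0–3 h from baseline was compared with placebo by a linear mixed-effects model (sequence, period, treatment, random patient), two-sided 0.05.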

[3] = Adverse events and hypoglycaemia
Summary of the method: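 Four-way crossover in adults with type 1 diabetes, one visit per arm over 4 weeks. Before a 600-kcal breakfast, each arm received subcutaneous regular insulin at 30% below the usual rapid-analogue dose, plus a separate masked injection of test compound (6, 9 or 12 mcg/U insulin) or volume-matched placebo. Symptomatic hypoglycaemia was tracked for 24 h after dosing; adverse events were recorded on- and off-treatment.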

[4] = all ratios (6, 9 or 12 mcg/unit insulin)

Structure (SMILES): CC[C@H](C)[C@H](NC(=O)[C@@H]1CCCN1C(=O)CNC(=O)[C@H](Cc1ccccc1)NC(=O)[C@H](CC(N)=O)NC(=O)[C@H](CC(N)=O)NC(=O)[C@H](CO)NC(=O)[C@H](CO)NC(=O)[C@H](Cc1c[nH]cn1)NC(=O)[C@@H](NC(=O)[C@H](CC(C)C)NC(=O)[C@H](Cc1ccccc1)NC(=O)[C@H](CC(N)=O)NC(=O)[C@H](C)NC(=O)[C@H](CC(C)C)NC(=O)[C@H](CCCNC(=N)N)NC(=O)[C@H](CCC(N)=O)NC(=O)[C@@H](NC(=O)[C@H](C)NC(=O)[C@@H]1CSSC[C@H](NC(=O)[C@@H](N)CCCCN)C(=O)N[C@@H](CC(N)=O)C(=O)N[C@@H]([C@@H](C)O)C(=O)N[C@@H](C)C(=O)N[C@@H]([C@@H](C)O)C(=O)N1)[C@@H](C)O)C(C)C)C(=O)N[C@@H](CC(C)C)C(=O)N1CCC[C@H]1C(=O)N1CCC[C@H]1C(=O)N[C@H](C(=O)N[C@@H](CC(N)=O)C(=O)N[C@H](C(=O)NCC(=O)N[C@@H](CO)C(=O)N[C@@H](CC(N)=O)C(=O)N[C@H](C(=O)N[C@@H](Cc1ccc(O)cc1)C(N)=O)[C@@H](C)O)C(C)C)[C@@H](C)O [pramlintide]
- Reduction of AUC0–3 h for glucose ([1]; 6 mcg/U ratio vs placebo/insulin, p < 0.001): 60%
- Glucose incremental AUC0–3 h, LS mean difference ([1]; 6 mcg–placebo, p <0.001): -205.98 mg·h/dL
- Glucose incremental AUC0–3 h, LS mean difference ([1]; 6–9 mcg, p 0.890): -6.04 mg·h/dL
- Glucose incremental AUC0–3 h, LS mean difference ([1]; 6–12 mcg, p 0.343): 40.63 mg·h/dL
- Glucose incremental AUC0–3 h, LS mean difference ([1]; 9 mcg–placebo, p <0.001): -199.93 mg·h/dL
- Glucose incremental AUC0–3 h, LS mean difference ([1]; 9–12 mcg, p 0.280): 46.67 mg·h/dL
- Glucose incremental AUC0–3 h, LS mean difference ([1]; 12 mcg–placebo, p <0.001): -246.60 mg·h/dL
- Reduction of 0–3‐h glucose increments [1, 4]: > 50%
- Reduction of AUC0–3 h for glucagon ([2]; 6 mcg/U ratio vs placebo/insulin): 57%
- Glucagon incremental AUC0–3 h, LS mean difference ([2]; 6 mcg–placebo, p 0.041): -14.23 pg·h/mL
- Glucagon incremental AUC0–3 h, LS mean difference ([2]; 6–9 mcg, p 0.934): 0.57 pg·h/mL
- Glucagon incremental AUC0–3 h, LS mean difference ([2]; 6–12 mcg, p 0.945): -0.47 pg·h/mL
- Reduction of AUC0–3 h for glucagon ([2]; 9 mcg/U ratio vs placebo/insulin): 59%
- Glucagon incremental AUC0–3 h, LS mean difference ([2]; 9 mcg–placebo, p 0.034): -14.80 pg·h/mL
- Glucagon incremental AUC0–3 h, LS mean difference ([2]; 9–12 mcg, p 0.879): -1.05 pg·h/mL
- Reduction of AUC0–3 h for glucagon ([2]; 12 mcg/U ratio vs placebo/insulin): 55%
- Glucagon incremental AUC0–3 h, LS mean difference ([2]; 12 mcg–placebo, p 0.046): -13.75 pg·h/mL
- Reduction of 0–3‐h glucagon increments [2, 4]: > 50%
- Tolerability ([3]; all ratios (6, 9, 12 mcg/U insulin), single meal-time injection): well tolerated
- Symptomatic hypoglycaemia ([3]; during the 24‐h period after pramlintide administration, all ratios): No symptomatic hypoglycaemia occurred
- Nausea ([3]; one patient, accompanying each pramlintide/insulin ratio, able to complete each test meal): mild nausea
- Mild, asymptomatic hypoglycaemia between test meal days ([3]; one patient, after pramlintide 12 mcg/U): hypoglycaemia 5 and 7 days after receiving pramlintide 12 mcg/U
